Tests used:
PI3K p110 beta/p85 alpha = PI3K p110 beta/p85 alpha (Homo sapiens, UniProt P42338); experiment: Inhibition of recombinant human full-length N-terminal His-tagged PI3K p110beta/p85alpha using […] as substrate measured after 30 mins by TR-FRET assay; format: protein-complex assay
[1] = Volume of distribution at steady state in rat at 1 mg/kg, iv; format: ADME, organism-based; settings: in vivo, read-out: Vdss
Method in brief: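 Rats and dog received 1 mg/kg intravenously, formulated in 12% w/v Captisol in water. Volume of distribution was taken at steady state from the iv plasma profile. Three animals per dosing route.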

[2] = MRT in Sprague-Dawley rat at 1 mg/kg, iv measured over 24 hrs by LC/MS/MS analysis; format: ADME, organism-based; settings: in vivo
Method in brief: (§1)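 Intravenous 1 mg/kg and oral 5 mg/kg doses. Vehicle: 5% ethanol/55% PEG 400/40% water for rats and dogs; 5% ethanol/22% PEG 400/73% water for cynomolgus; 5% ethanol/25% PEG 400/70% water for rhesus. Half-life and MRT from iv; mean ± SD, n = 3 per route.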

[3] = Oral bioavailability in Beagle dog at 5 mg/kg measured over 24 hrs by LC/MS/MS analysis; format: ADME, organism-based, Canis lupus familiaris; settings: in vivo; method in brief: as §1
[4] = Chemical stability of the compound at pH 2 phosphate buffer assessed as time required for 90% hydrolytic degradation at 100 ug/ml and 40 degreeC by UPLC-UV analysis; format: physicochemical; settings: in the assay text read “10% hydrolytic degradation” for “90% hydrolytic degradation”, dose 100 µg/ml
Method in brief: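 Compound diluted from acetonitrile or DMSO stock to 100 μg/mL final in 50 mM phosphate buffer, pH 2 (or pH 7), ionic strength 0.15 M NaCl, 40 °C in autosampler. Timed injections analysed by reverse-phase UPLC-UV (220 nm); pseudo-first-order kobs from ln c vs time; t50 and t90 calculated.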

[5] = Terminal half life in cynomolgus monkey at 1 mg/kg, iv measured over 24 hrs by LC/MS/MS analysis; format: ADME, organism-based, Macaca fascicularis; settings: in vivo, read-out: beta t1/2 (converted)
Method in brief: (§2)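 Single intravenous dose of 1 mg/kg. Vehicles: rats and dogs 5% ethanol/55% PEG 400/40% water; cynomolgus monkeys 5% ethanol/22% PEG 400/73% water; rhesus monkeys 5% ethanol/25% PEG 400/70% water. Plasma concentration–time data gave Vss and iv half-life. Reported as mean ± SD, n = 3.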

[6] = Clearance in rhesus monkey at 1 mg/kg, iv measured over 24 hrs by LC/MS/MS analysis; format: ADME, organism-based, Macaca mulatta; settings: in vivo; method in brief: as §1
Rattus norvegicus = experiment: Antiarthritic activity in Lewis rat model of Freund's incomplete adjuvant-induced arthritis assessed as inhibition of pannus formation at 0.3 to 3 mg/kg, po bid administered for 7 days at 12 hrs interval starting from day 10 to day 16 post-immunization by microscopic analysis relative to control; format: functional; parameters: scale not given: the % may be the effect or the level left; settings: dose 0.3-3 mg/kg, time 7 day
Method in brief: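 Female Lewis rats with established collagen-induced arthritis dosed orally twice daily for 7 days at 0.3, 1 and 3 mg/kg, starting day 10 after second collagen immunization. Joint histopathology scored for pannus formation, cartilage damage, bone resorption and periosteal bone formation; ED50 derived. n = 8/treatment group, n = 4 normal controls.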

[7] = molecular target: Voltage-gated inwardly rectifying potassium channel KCNH2 (Homo sapiens, UniProt Q12809); experiment: Inhibition of human ERG at 25 uM
[8] = molecular target: PI3-kinase p110-alpha/p85-alpha (Homo sapiens, UniProt P42336); experiment: Inhibition of human full length PI3K p110alpha/p85alpha using […] as substrate measured after 30 mins by TR-FRET assay; format: protein-complex assay
[9] = molecular target: T1, Phosphatidylinositol 4,5-bisphosphate 3-kinase catalytic subunit delta isoform (Homo sapiens, UniProt O00329); experiment: Inhibition of PI3Kdelta in human whole blood assessed as reduction in anti-FCepsilonR1 mAb-stimulated basophil activation preincubated for 60 mins followed by anti-FCepsilonR1 mAb stimulation and measured after 25 mins by flow cytometry analysis; format: tissue-based
T1 sequence (O00329 whole entry): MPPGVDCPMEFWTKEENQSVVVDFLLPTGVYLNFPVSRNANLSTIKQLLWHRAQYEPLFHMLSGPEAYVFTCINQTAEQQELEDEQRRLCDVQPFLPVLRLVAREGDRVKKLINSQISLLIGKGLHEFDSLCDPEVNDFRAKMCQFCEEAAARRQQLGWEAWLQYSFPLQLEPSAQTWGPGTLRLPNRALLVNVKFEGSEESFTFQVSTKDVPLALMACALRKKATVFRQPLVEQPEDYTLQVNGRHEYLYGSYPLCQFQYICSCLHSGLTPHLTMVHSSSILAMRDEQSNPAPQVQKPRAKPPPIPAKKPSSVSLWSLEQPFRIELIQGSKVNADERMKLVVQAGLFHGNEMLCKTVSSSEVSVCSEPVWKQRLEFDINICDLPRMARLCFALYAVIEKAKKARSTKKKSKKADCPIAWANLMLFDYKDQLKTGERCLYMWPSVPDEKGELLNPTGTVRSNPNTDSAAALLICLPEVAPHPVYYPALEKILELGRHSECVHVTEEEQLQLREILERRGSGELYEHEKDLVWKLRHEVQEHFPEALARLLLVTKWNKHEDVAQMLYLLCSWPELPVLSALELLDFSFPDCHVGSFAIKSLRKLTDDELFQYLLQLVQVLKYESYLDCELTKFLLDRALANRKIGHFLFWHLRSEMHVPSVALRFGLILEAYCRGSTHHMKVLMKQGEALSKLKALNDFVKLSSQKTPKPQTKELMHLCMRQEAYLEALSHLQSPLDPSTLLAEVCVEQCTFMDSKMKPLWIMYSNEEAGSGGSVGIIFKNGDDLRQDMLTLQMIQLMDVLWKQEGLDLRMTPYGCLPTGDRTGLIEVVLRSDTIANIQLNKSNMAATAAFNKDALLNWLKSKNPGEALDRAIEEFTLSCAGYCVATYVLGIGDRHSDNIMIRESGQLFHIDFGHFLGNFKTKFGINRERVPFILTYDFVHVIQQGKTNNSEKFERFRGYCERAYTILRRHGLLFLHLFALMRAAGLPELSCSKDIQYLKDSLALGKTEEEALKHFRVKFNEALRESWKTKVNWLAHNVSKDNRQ

[10] = molecular target: T1, Phosphatidylinositol 4,5-bisphosphate 3-kinase catalytic subunit delta isoform; experiment: Inhibition of PI3Kdelta in human whole blood assessed as inhibition of BCR-induced B-cell activation
[11] = In vivo inhibition of PI3Kdelta in Lewis rat model of Freund's incomplete adjuvant-induced arthritis at 3 mg/kg, po bid administered for 7 days at 12 hrs interval starting from day 10 to day 16 post-immunization relative to control; format: functional; settings: 168 h, time 7 day
Method in brief: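 CIA Lewis rats dosed orally twice daily for 7 days at 0.3, 1 or 3 mg/kg; blood/plasma drug levels taken on day 7, 12 h after final dose, and related to PI3Kδ inhibition at trough.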

[12] = Volume of distribution at steady state in cynomolgus monkey at 1 mg/kg, iv measured over 24 hrs by LC/MS/MS analysis; format: ADME, organism-based, Macaca fascicularis; settings: in vivo, read-out: Vdss; method in brief: as §2
[13] = Selectivity index, ratio of IC50 for inhibition of recombinant human full-length N-terminal His-tagged PI3K p110beta/p85alpha to IC50 for inhibition of human full length PI3K p110delta/p85alpha
[14] = MRT in Beagle dog at 1 mg/kg, iv measured over 24 hrs by LC/MS/MS analysis; format: ADME, organism-based, Canis lupus familiaris; settings: in vivo; method in brief: as §1

Voltage-gated inwardly rectifying potassium channel KCNH2, sequence (Q12809 whole entry): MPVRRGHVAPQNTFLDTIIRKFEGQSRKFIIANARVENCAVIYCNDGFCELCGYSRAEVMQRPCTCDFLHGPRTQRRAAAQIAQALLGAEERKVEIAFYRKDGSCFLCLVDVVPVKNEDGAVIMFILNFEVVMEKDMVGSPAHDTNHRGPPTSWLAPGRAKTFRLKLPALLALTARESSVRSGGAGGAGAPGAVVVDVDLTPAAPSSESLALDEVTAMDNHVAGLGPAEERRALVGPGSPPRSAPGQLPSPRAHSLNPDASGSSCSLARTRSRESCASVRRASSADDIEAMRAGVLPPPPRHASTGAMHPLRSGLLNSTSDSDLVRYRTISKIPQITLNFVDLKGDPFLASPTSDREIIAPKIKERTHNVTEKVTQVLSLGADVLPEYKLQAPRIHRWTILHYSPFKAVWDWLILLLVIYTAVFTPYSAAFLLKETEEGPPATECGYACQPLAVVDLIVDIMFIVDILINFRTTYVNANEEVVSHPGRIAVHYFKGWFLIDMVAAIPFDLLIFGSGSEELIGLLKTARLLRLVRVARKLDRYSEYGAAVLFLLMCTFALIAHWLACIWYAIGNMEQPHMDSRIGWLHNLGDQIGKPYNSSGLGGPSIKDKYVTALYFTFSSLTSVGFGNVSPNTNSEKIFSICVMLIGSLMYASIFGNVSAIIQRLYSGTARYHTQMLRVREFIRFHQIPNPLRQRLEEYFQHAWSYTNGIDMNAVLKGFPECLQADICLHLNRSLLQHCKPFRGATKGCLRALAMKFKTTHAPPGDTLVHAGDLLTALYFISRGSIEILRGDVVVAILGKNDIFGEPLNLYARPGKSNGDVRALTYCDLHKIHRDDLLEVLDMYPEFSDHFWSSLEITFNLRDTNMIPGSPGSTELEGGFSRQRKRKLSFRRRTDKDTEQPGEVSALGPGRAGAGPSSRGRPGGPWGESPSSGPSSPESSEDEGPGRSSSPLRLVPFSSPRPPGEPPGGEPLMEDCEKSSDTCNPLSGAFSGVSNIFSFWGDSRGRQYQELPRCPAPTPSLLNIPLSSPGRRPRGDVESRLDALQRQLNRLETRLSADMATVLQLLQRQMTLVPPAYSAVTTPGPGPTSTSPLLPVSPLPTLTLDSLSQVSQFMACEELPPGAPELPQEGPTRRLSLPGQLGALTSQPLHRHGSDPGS
PI3-kinase p110-alpha/p85-alpha, sequence (P27986 whole entry, canonical isoform): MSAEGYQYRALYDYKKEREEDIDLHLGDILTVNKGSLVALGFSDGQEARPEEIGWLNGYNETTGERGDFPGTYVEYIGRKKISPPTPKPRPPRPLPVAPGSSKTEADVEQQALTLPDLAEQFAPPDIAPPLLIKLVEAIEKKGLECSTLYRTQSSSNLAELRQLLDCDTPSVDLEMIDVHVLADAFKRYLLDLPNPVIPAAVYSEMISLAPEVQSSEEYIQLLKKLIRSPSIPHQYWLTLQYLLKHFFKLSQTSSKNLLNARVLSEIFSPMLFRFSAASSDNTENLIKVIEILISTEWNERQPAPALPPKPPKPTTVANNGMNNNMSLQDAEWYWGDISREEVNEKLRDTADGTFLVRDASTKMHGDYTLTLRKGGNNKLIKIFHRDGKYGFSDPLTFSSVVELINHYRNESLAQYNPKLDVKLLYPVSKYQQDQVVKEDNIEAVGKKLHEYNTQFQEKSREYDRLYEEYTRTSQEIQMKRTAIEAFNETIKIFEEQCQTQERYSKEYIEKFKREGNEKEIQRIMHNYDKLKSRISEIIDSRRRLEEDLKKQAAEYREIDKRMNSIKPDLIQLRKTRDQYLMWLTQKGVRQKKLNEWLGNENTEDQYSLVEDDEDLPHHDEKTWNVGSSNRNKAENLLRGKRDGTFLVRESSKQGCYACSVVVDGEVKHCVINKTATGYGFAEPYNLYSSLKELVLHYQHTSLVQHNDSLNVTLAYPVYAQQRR
PI3-kinase p110-alpha/p85-alpha, sequence (P42336 whole entry, canonical isoform): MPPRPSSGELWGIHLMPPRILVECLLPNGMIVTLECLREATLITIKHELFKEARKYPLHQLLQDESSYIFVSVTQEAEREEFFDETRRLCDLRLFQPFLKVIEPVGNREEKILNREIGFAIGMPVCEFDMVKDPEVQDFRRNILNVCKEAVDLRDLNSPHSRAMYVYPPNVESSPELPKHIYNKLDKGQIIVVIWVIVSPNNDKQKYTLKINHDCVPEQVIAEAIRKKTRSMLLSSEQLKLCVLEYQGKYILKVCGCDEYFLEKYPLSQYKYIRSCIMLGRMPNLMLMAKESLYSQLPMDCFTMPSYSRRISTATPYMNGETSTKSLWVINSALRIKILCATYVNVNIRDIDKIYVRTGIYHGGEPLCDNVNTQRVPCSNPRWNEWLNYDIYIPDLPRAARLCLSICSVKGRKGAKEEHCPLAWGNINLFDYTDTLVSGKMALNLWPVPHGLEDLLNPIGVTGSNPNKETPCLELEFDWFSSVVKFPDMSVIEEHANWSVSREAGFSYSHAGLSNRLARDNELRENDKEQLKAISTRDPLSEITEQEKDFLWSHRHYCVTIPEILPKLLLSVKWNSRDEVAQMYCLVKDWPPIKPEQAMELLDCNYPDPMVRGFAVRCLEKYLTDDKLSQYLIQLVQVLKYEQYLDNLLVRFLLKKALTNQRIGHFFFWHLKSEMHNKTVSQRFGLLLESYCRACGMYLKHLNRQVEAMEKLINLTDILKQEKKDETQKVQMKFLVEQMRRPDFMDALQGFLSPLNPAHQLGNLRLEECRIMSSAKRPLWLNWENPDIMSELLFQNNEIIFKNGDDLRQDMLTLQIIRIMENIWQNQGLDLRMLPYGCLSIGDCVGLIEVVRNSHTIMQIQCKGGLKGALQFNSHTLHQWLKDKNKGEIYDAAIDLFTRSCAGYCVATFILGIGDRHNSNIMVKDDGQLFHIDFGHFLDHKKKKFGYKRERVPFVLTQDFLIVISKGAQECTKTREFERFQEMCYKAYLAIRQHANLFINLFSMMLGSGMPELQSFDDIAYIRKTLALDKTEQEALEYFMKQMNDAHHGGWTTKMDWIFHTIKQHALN
PI3K p110 beta/p85 alpha, sequence (P27986 whole entry): as the sequence (P27986 whole entry, canonical isoform) above
PI3K p110 beta/p85 alpha, sequence (P42338 whole entry): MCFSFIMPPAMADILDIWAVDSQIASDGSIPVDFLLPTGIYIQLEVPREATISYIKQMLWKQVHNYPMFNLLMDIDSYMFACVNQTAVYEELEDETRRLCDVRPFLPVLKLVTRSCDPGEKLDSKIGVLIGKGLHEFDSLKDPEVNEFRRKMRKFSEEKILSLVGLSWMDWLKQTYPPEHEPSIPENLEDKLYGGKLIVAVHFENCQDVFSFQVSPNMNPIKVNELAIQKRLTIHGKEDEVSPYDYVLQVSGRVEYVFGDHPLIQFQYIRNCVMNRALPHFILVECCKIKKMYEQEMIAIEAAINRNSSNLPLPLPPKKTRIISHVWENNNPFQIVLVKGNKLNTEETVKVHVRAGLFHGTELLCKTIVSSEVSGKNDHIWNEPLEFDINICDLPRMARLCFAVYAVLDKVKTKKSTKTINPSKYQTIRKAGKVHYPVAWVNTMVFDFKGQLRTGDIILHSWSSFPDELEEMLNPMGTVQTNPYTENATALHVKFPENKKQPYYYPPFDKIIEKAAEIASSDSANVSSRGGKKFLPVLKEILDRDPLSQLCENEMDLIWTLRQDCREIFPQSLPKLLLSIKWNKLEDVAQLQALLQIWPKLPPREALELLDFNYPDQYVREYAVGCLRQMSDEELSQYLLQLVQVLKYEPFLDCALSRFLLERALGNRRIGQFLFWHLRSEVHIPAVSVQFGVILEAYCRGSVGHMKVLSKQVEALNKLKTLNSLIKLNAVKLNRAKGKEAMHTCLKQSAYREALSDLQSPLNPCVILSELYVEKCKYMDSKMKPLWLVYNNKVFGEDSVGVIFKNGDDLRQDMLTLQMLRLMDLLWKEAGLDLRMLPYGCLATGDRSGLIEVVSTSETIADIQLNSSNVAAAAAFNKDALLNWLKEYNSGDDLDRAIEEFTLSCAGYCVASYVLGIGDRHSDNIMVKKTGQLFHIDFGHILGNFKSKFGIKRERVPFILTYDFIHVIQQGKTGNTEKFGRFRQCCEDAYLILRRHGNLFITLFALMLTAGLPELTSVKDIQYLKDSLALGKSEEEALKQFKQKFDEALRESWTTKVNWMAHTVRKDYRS

IC50 (PI3K p110 beta/p85 alpha): 100 nM
Vd [1]: 0.83 L/kg
MRT [2]: 1.95 h
bioavailability [3]: 49%
Time [4]: 3.1 h
half-life [5]: 2.89 h
clearance [6]: 11.7 mL/min/kg
IC50 [8]: 750 nM
EC50 [9]: 1 nM
EC50 [10]: 2.4 nM
Vd [12]: 1.21 L/kg
Ratio IC50 [13]: 100
MRT [14]: 2.01 h
SMILES: N#Cc1c(N)nc(N)nc1N[C@H](c1nc2c(F)ccc(Cl)c2c(=O)n1-c1cccnc1)C1CC1 [GS-9901]
Activity (Rattus norvegicus): 58%
inhibition (INH) [7]: Not Active
inhibition in vivo at 3 mg/kg [11]: > 90%

— ChEMBL document CHEMBL4765230, “Discovery of Orally Efficacious Phosphoinositide 3-Kinase δ Inhibitors with Improved Metabolic Stability” (J Med Chem, 2016)
